Experimental data from ChEMBL document CHEMBL3739287, “Diversification of edaravone via palladium-catalyzed hydrazine cross-coupling: Applications against protein misfolding and oligomerization of beta-amyloid” (Bioorg Med Chem Lett, 2016).

Legend:
[1] = molecular target: T1, Amyloid-beta precursor protein (Homo sapiens, UniProt P05067); assay: Inhibition of N-alpha-biotinyl-amyloid beta (1 to 42 residues) (unknown origin) oligomerization incubated for 1 hr by sandwich biotin-avidin assay
Outline: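 Sub-nanomolar detection of N-α-biotinyl-Aβ(1–42) oligomers using single-site NeutrAvidin capture with labeled streptavidin detection. The format recognizes multimeric (>20 kDa) oligomers but not monomer. Compounds were tested over 1–50 μM to build dose-response curves, from which IC50 was determined.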

[2] = molecular target: T1, Amyloid-beta precursor protein; assay: Inhibition of amyloid beta (1 to 40 residues) (unknown origin) aggregation at 25 uM incubated for 72 hrs by Thioflavin T assay
Outline: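 Kinetic ThT aggregation format: monomeric Aβ40 (20 μM) with ThT (8 μM) and compound at a single 25 μM concentration. Fluorescence was followed over 72 h, and percent inhibition of aggregation was taken at 72 h.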

[3] = molecular target: T1, Amyloid-beta precursor protein; assay: Inhibition of amyloid beta (1 to 40 residues) (unknown origin) aggregation incubated for 72 hrs by Thioflavin T assay
Outline: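 Aβ40 (20 μM) aggregation in a kinetic format with ThT (8 μM), fluorescence read over 72 h. IC50 came from dose-response curves of percent inhibition and was collected only for compounds giving >50% inhibition at 25 μM in this assay and IC50 <50 μM in the bio-Aβ42 oligomer assay.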

T1 sequence (P05067 whole entry, the tested form may be a part): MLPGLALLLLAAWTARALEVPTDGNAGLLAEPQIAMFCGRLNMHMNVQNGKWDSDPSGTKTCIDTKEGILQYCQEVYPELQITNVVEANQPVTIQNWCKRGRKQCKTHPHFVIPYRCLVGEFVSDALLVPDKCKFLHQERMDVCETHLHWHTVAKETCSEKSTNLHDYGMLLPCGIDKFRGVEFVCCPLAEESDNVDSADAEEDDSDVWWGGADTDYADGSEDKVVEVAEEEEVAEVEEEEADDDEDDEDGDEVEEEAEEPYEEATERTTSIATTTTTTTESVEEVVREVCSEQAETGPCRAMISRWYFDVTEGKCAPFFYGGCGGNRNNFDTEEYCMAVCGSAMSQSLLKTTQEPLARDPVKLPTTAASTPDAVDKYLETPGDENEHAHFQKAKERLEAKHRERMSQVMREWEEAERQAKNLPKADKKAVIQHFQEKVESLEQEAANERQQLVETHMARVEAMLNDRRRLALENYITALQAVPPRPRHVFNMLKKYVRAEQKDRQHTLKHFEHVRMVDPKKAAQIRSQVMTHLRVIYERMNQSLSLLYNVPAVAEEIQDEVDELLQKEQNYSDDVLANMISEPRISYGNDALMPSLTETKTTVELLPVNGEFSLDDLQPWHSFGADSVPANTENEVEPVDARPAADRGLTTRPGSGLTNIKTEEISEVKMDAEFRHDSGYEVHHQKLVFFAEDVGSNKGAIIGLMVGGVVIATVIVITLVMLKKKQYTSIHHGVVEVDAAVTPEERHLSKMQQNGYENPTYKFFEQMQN

SMILES | IC50 [1] | inhibition [2] | IC50 [3]
CC1=NN(c2ccc(-n3c(-c4ccccc4)cc4ccccc43)cc2)C(=O)C1 | 3.5 µM | 71.4% | 19.6 µM
CC1=NN(c2cc(C)ccc2C)C(=O)C1 | > 50 µM | 7.4% | 
CC1=NN(c2cccc(C)c2)C(=O)C1 | > 50 µM | 30.9% | 
CC1=NN(c2cc(F)ccc2C)C(=O)C1 | > 50 µM | 26.2% | 
CC1=NN(c2cccc(N3CCCC3)c2)C(=O)C1 | 16.8 µM | 47% | 
CC1=NN(c2ccc(N(c3ccccc3)c3ccccc3)cc2)C(=O)C1 | 4 µM | 50.7% | > 50 µM
CC1=NN(c2ccc(-n3cccc3)cc2)C(=O)C1 | 4 µM | 60.6% | 26 µM
CC1=NN(c2ccccc2)C(=O)C1 [EDARAVONE] | > 50 µM | 17.2% | 
CC1=NN(c2ccc3ccccc3c2)C(=O)C1 | > 50 µM | 56.2% | 
COc1ccc(-c2ccc(N3N=C(C)CC3=O)cc2)cc1 | 5.1 µM | 69.6% | 3.4 µM
CC1=NN(c2ccc(C(F)(F)F)cc2)C(=O)C1 | > 50 µM | 56.3% | 
CC1=NN(c2ccc(-c3cccnc3)cc2)C(=O)C1 | 3.9 µM | 53.2% | 14.5 µM

Continued, values first:

IC50 [1] | inhibition [2] | IC50 [3] | SMILES
> 50 µM | 26.4% |  | COc1cc(F)cc(N2N=C(C)CC2=O)c1
> 50 µM | 16.3% |  | CC1=NN(c2ccc(C)cc2)C(=O)C1
19.5 µM | 78.7% | 5.6 µM | CC1=NN(c2ccc(-c3ccccc3)cc2)C(=O)C1
2.9 µM | 53.4% | 27 µM | CC1=NN(c2cccc(COCc3ccccc3)c2)C(=O)C1
> 50 µM | 49% |  | CC1=NN(c2ccc(C)c(F)c2)C(=O)C1
> 50 µM | 39.7% | > 50 µM | COc1cccc(N2N=C(C)CC2=O)c1
> 50 µM | 20.2% |  | CC1=NN(c2cccnc2)C(=O)C1
> 50 µM | 26.3% |  | CCc1ccccc1N1N=C(C)CC1=O
> 50 µM | 22.7% |  | CC1=NN(c2ccccc2C)C(=O)C1
> 50 µM | 48.2% |  | COc1cc(N2N=C(C)CC2=O)nc(OC)n1
